Data reported in ChEMBL document CHEMBL4138221, “Discovery, optimization and biological evaluation for novel c-Met kinase inhibitors” (Eur J Med Chem, 2018).

Experiments:
[1] = tested on: MKN-45; test: Antiproliferative activity against human MKN45 cells after 72 hrs by Alamarblue assay; settings: MKN-45, 72 h
[2] = tested on: COLO 205; test: Antiproliferative activity against human COLO205 cells after 72 hrs by Alamarblue assay; type: functional, cell-based; settings: COLO 205, 72 h
Method in brief: (§1)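 Cells were seeded in medium with 10% FBS at 37 °C and 5% CO2. After 24 h the medium was switched to serum-free medium containing 0.04% BSA, and cells were exposed to compound for 72 h. AlamarBlue was then added for 1–4 h at 37 °C in the dark, and fluorescence was read at ex 570 / em 585 nm. IC50 was obtained by nonlinear regression fitting.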

[3] = tested on: HCT-116; test: Antiproliferative activity against human HCT116 cells after 72 hrs by Alamarblue assay relative to control; settings: HCT-116, 72 h
[4] = tested on: EBC-1; test: Antiproliferative activity against human EBC1 cells after 72 hrs by Alamarblue assay; settings: EBC-1, 72 h
[5] = tested on: PC-3; test: Antiproliferative activity against human PC3 cells after 72 hrs by Alamarblue assay; type: functional, cell-based; settings: PC-3, 72 h; method in brief: as §1
[6] = tested on: A549; test: Antiproliferative activity against human A549 cells after 72 hrs by Alamarblue assay relative to control; settings: A549, 72 h
[7] = tested on: SGC-7901; test: Antiproliferative activity against human SGC7901 cells after 72 hrs by Alamarblue assay relative to control; settings: SGC-7901, 72 h
[8] = tested on: MCF7; test: Antiproliferative activity against human MCF7 cells after 72 hrs by Alamarblue assay relative to control; settings: MCF7, 72 h
[9] = tested on: NCI-H460; test: Antiproliferative activity against human NCI-H460 cells after 72 hrs by Alamarblue assay; type: functional, cell-based; settings: NCI-H460, 72 h; method in brief: as §1
[10] = tested on: HCT-116; test: Antiproliferative activity against human HCT116 cells at 10 uM after 72 hrs by Alamarblue assay relative to control; type: functional; settings: HCT-116, 72 h, read-out: GI
Method in brief: (§2)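 Single-concentration screen in cells kept at 37 °C and 5% CO2. Cells were plated in 10% FBS medium, then moved after 24 h to serum-free medium with 0.04% BSA. Compound exposure lasted 72 h. AlamarBlue was added for 1–4 h at 37 °C protected from light, and fluorescence was measured at ex 570 / em 585 nm.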

[11] = tested on: MCF7; test: Antiproliferative activity against human MCF7 cells at 10 uM after 72 hrs by Alamarblue assay relative to control; type: functional; settings: MCF7, 72 h, read-out: GI; method in brief: as §2
[12] = tested on: SGC-7901; test: Antiproliferative activity against human SGC7901 cells at 10 uM after 72 hrs by Alamarblue assay relative to control; type: functional; settings: SGC-7901, 72 h, read-out: GI; method in brief: as §2
[13] = tested on: A549; test: Antiproliferative activity against human A549 cells at 10 uM after 72 hrs by Alamarblue assay relative to control; type: functional; settings: A549, 72 h, read-out: GI; method in brief: as §2
[14] = tested on: PC-3; test: Antiproliferative activity against human PC3 cells at 10 uM after 72 hrs by Alamarblue assay relative to control; type: functional; settings: PC-3, 72 h, read-out: GI; method in brief: as §2
[15] = target: Serine/threonine-protein kinase B-raf (Homo sapiens) (UniProt P15056); test: Inhibition of B-raf (unknown origin) at 50 uM
Chain of Serine/threonine-protein kinase B-raf (Homo sapiens) (P15056 whole entry): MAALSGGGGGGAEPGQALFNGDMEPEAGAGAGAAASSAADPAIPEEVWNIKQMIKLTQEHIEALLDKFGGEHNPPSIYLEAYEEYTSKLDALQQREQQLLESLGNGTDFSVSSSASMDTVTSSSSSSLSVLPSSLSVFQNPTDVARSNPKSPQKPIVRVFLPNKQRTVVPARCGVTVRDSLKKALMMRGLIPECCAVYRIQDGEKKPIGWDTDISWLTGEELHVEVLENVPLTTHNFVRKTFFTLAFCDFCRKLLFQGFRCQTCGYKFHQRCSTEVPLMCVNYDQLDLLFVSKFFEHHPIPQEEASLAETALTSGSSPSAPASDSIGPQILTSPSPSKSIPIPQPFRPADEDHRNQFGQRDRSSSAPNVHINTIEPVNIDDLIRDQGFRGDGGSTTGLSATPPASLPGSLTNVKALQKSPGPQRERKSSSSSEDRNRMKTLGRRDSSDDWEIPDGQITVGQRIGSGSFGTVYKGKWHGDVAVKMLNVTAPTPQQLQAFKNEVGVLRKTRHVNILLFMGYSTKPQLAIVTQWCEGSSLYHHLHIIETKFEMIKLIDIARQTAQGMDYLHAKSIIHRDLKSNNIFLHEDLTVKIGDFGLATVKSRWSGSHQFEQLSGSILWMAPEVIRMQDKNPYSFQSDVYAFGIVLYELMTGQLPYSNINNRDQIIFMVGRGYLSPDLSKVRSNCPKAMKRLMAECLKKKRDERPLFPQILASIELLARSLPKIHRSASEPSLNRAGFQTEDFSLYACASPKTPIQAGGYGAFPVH

[16] = target: Vascular endothelial growth factor receptor 2 (Homo sapiens, UniProt P35968); test: Inhibition of KDR (unknown origin)
Chain of Vascular endothelial growth factor receptor 2 (P35968 whole entry): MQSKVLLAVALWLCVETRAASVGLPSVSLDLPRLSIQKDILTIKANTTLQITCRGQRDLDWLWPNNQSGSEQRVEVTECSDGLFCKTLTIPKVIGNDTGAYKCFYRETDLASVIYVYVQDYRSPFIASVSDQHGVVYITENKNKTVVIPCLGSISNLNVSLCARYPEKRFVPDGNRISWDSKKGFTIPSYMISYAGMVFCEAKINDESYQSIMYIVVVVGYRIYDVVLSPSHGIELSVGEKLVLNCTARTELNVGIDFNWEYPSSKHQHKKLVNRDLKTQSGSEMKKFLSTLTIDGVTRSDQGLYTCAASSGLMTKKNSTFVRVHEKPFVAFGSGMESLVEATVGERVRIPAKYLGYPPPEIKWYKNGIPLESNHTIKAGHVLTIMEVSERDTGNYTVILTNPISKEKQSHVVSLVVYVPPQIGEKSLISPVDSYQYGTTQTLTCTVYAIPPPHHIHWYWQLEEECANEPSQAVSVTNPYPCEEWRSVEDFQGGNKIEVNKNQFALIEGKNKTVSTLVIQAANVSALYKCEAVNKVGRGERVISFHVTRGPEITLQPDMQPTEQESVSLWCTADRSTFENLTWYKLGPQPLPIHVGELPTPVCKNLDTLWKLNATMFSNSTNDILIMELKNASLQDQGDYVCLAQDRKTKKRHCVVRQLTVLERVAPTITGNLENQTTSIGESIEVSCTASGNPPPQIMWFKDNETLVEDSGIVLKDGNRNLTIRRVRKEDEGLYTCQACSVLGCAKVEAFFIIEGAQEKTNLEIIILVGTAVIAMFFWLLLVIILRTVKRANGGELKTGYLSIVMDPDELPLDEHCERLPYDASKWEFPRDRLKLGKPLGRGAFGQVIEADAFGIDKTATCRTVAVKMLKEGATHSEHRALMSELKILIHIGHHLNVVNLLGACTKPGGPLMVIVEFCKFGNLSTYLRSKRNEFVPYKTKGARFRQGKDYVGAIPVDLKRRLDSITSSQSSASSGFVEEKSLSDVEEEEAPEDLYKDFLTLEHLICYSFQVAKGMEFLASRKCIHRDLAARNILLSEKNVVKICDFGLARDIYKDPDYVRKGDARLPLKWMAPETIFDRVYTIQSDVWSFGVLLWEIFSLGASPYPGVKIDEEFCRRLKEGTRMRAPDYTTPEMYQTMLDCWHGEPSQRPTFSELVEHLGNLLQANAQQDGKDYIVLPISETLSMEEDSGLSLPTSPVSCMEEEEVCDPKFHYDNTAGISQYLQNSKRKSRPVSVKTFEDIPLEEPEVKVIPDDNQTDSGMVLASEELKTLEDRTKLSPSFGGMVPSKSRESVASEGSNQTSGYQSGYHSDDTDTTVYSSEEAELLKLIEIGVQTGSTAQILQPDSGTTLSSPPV

[17] = target: Hepatocyte growth factor receptor (Homo sapiens, UniProt P08581); test: Inhibition of human GST-tagged c-MET using KKKSPGEYVNIEFG as substrate preincubated for 20 mins followed by [gamma-33P]ATP addition and measured after 2 hrs by filter-binding assay
Chain of Hepatocyte growth factor receptor (P08581 whole entry): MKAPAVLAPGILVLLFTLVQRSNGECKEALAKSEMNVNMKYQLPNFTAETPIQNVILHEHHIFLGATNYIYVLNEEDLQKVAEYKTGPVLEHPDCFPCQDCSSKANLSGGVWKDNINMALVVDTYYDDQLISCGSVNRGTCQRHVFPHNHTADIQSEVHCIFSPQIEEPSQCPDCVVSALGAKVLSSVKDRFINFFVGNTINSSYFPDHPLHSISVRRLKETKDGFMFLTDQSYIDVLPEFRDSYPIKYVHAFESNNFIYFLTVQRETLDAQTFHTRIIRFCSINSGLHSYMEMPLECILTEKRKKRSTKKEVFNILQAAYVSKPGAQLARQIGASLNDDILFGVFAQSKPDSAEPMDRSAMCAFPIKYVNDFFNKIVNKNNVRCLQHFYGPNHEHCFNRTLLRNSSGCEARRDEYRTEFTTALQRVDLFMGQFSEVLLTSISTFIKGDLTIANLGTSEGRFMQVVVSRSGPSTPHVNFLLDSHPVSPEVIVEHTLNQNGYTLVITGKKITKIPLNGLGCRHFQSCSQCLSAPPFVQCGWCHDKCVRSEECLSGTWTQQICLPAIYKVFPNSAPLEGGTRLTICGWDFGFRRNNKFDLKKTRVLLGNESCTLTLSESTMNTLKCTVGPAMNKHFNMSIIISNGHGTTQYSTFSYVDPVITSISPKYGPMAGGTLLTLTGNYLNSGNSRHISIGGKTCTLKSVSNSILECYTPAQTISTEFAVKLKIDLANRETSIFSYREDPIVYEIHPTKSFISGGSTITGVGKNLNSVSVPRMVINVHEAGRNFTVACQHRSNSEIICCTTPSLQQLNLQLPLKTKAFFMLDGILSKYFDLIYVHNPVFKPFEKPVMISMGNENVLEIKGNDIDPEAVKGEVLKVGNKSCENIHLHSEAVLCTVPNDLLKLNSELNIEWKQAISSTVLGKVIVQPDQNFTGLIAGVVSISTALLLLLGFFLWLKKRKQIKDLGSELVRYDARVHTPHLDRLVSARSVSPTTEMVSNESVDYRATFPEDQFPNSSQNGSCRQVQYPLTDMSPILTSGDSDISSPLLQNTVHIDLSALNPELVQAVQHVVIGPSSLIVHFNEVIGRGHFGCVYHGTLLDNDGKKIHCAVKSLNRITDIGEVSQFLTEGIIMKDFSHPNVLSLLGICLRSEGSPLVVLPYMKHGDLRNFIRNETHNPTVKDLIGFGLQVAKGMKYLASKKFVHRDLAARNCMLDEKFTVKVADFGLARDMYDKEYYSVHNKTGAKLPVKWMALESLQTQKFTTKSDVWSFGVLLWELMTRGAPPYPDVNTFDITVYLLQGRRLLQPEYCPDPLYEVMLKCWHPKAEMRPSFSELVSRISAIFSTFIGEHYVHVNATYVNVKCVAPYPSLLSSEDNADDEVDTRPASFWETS

IC50 [1] [µM] | IC50 [2] [µM] | IC50 [5] [µM] | IC50 [9] [µM] | SMILES | IC50 [4] [µM] | inhibition of growth at 10 µM [10] [%] | inhibition of growth at 10 µM [11] [%] | inhibition of growth at 10 µM [12] [%] | inhibition of growth at 10 µM [13] [%] | inhibition of growth at 10 µM [14] [%] | other results
1.02 | – | – | – | COc1ccc2c(OCc3nnc4sc(-c5ccc6[nH]cnc6c5)nn34)ccnc2c1 | 3.17 | – | – | – | – | – | –
1.17 | 2.24 | 2.97 | 2.06 | COc1ccc2c(OCc3nnc4sc(-c5cc6ccccc6[nH]5)nn34)ccnc2c1 | 0.506 | – | – | – | – | – | –

The next lines start with the compound.

SMILES | IC50 [1] [µM] | IC50 [2] [µM] | IC50 [5] [µM] | IC50 [9] [µM] | IC50 [4] [µM] | inhibition of growth at 10 µM [10] [%] | inhibition of growth at 10 µM [11] [%] | inhibition of growth at 10 µM [12] [%] | inhibition of growth at 10 µM [13] [%] | inhibition of growth at 10 µM [14] [%] | other results
C[C@@H](Oc1cc(-c2cnn(C3CCNCC3)c2)cnc1N)c1c(Cl)ccc(F)c1Cl [CRIZOTINIB] | 0.022 | 2.45 | 9.79 | 2.24 | 0.013 | – | – | – | – | – | IC50 [3]: 0.254 µM; IC50 [6]: 0.134 µM; IC50 [7]: 0.321 µM; IC50 [8]: 0.045 µM
Fc1ccccc1-c1cn2c(COc3ccc4c(c3)OCO4)nnc2s1 | – | – | – | – | – | 4.73 | 45.4 | 12.4 | 20.1 | 19.4 | –
COc1ccc(Cc2nnc3sc(-c4cc5ccccc5[nH]4)nn23)cc1 | – | – | – | – | – | 0.64 | 14.9 | 12.3 | 6.08 | 55.1 | inhibition [15]: 17.8%; IC50 [16]: 3.33 µM; IC50 [17]: 0.19 µM
COc1ccc(Cc2nnc3sc(-c4ccccc4OC)nn23)cc1 | – | – | – | – | – | 8.2 | 35.7 | 15.5 | 10.4 | 57.7 | –
